The source of these data is ChEMBL document CHEMBL4229472, “Surface Probing by Fragment-Based Screening and Computational Methods Identifies Ligandable Pockets on the von Hippel-Lindau (VHL) E3 Ubiquitin Ligase” (J Med Chem, 2018).

Where only a bound is given, the exact number is not on record here.

The target of experiment [1] is T1, von Hippel-Lindau disease tumor suppressor/Elongin-C/Elongin-B/HIF1A (Homo sapiens) (UniProt Q16665+P40337+Q15370+Q15369). As to the kind of experiment: Binding affinity to N-terminal His6 tagged VHL (54 to 213 residues)/ELoC (17 to 112 residues)/EloB (1 to 120 residues)/HIF-1alpha (unknown origin) complex expressed in Escherichia coli BL21(DE3) assessed as change in melting temperature at 1 mM by Sypro orange dye based differential scanning fluorimetric analysis. The method, boiled down:
(§1)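 Thermal shift screen with each fragment tested as a singleton. Unfolding temperature is followed with a fluorescent dye that binds preferentially to unfolded protein. For line 1 the target is VCB alone. For line 3 it is VCB preincubated with HIF-1α peptide (VCBH), which separates binders of the HIF site from binders elsewhere in the complex.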
On the technique in general: In DSF a fluorescence change marks the thermal transition of the protein.

The target in experiment [2] is T1, von Hippel-Lindau disease tumor suppressor/Elongin-C/Elongin-B/HIF1A (Homo sapiens). The experiment in a line: Binding affinity to N-terminal His6 tagged VHL (54 to 213 residues)/ELoC (17 to 112 residues)/EloB (1 to 120 residues)/HIF-1alpha (unknown origin) complex expressed in Escherichia coli BL21(DE3) assessed as change in melting temperature at 1 mM in presence of DEALA-Hyp-YIPMDDDFQLRSF by differential scanning fluorimetry.

The target in experiment [3] is Von Hippel-Lindau disease tumor suppressor/Elongin B/Elongin C (Homo sapiens) (UniProt P40337+Q15370+Q15369). As to the kind of experiment: Binding affinity to N-terminal His6 tagged VHL (54 to 213 residues)/ELoC (17 to 112 residues)/EloB (1 to 120 residues) (unknown origin) complex expressed in Escherichia coli BL21(DE3) assessed as change in melting temperature at 1 mM by Sypro orange dye based differential scanning fluorimetric analysis. The method, boiled down: as §1

Experiment [4] concerns the target Von Hippel-Lindau disease tumor suppressor/Elongin B/Elongin C (Homo sapiens, UniProt P40337). As to the kind of experiment: Binding affinity to N-terminal His6 tagged VHL (54 to 213 residues)/ELoC (17 to 112 residues)/EloB (1 to 120 residues) (unknown origin) complex expressed in Escherichia coli BL21(DE3) assessed as dissociation constant by ITC method.

`COC(=O)c1cc2occc2[nH]1`: the ΔTm (commonly the change in melting temperature against a reference sample) was > 0.5 °C in experiment [1], 0.7 °C in experiment [2] and > 0.5 °C in experiment [3].
With `OCc1ccc(-n2cccc2)cc1`, the Kd (as a rule, a measure of binding affinity in units of concentration) in experiment [4] is 5 mM. Moreover, the ΔTm in experiment [1] and in experiment [3] was > 0.5 °C throughout.
For `O=C1CCSc2ccc(Cl)cc21`, the Kd in experiment [4] came out at 6.7 mM. In addition, the ΔTm in experiment [1] was > 0.5 °C; in experiment [2] it was 1.2 °C; in experiment [3], > 0.5 °C.
